Results of several laboratories.
Lines come from different studies, so protocols differ.
Read-out: cell growth or viability

SMILES	cell line	technique	concentration	time	endpoint	value
CC(=O)Nc1ccc(Oc2nnc(-c3ccc(Cl)cc3)c3ccccc23)cc1	MCF7	MTT	1.25 µM		cell death	93.9%
COc1ccc(CNC[C@](O)(COCc2ccc(F)cc2)[C@@H]2CC[C@@H](C)C[C@H]2OCc2ccc(F)cc2)cc1	MCF7	MTT	10 µM	72 h	inhibition	97.7%
Cc1c(C(=O)O)ccc2c3n(nc12)[C@@H]1[C@H](C3)N(CC2CC2)[C@@]2(C(=O)Nc3cc(Cl)ccc32)[C@H]1c1cccc(Cl)c1F	SJSA-1	ATP luminescence			IC50	12 nM
COc1ccc(CNC[C@](O)(COCc2ccc(OC)cc2)[C@@H]2CC[C@@H](C)C[C@H]2OCc2ccc(OC)cc2)cc1	MCF7	MTT	10 µM	72 h	inhibition	101%
CC(=O)c1nn(-c2ccc(C)cc2)/c(=N/N=C(\C)c2ccc(NC(=O)c3ccccc3)cc2)s1	MCF7	MTT	10 µM		viability	6.47%
O=C(Nc1ccccc1)Nc1ccc(Oc2nnc(-c3ccc(Cl)cc3)c3ccccc23)cc1	MCF7	MTT	0.625 µM		cell death	95.4%
COc1ccc(COC[C@@](O)(CNCc2ccccc2)[C@@H]2CC[C@@H](C)C[C@H]2OCc2ccc(OC)cc2)cc1	MCF7	MTT	10 µM	72 h	inhibition	96.2%
C=CC(=O)NC1CCN(c2ncc3ncnc(Nc4ccc(Oc5ccc6c(c5)ncn6C)c(C)c4)c3n2)CC1	SNU-398				EC50	36.5 nM
CCOC(=O)c1nn(-c2cccc(Cl)c2)/c(=N/N=C(\C)c2ccc(NC(=O)c3ccc(Cl)cc3)cc2)s1	MCF7	MTT	78 nM		viability	73.5%
